The values that follow come from ChEMBL document CHEMBL3272237, “Gliotoxin analogues as inhibitors of reverse transcriptase. 1. Effect of lipophilicity” (J Med Chem, 1978).

Series [1] concerns Moloney murine leukemia virus. Nature of the series: Inhibition of Moloney murine leukemia virus reverse transcriptase using [3H-methyl]-dTTP as substrate after 120 mins. Set-up: unit not given here. Put shortly:
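Enzyme source was Moloney MLV from infected NIH-3T3 cells, gradient-purified, used as whole virus. Mix: 40 mM Tris-HCl pH 7.8, 50 mM NaCl, 2 mM MnCl2, 1.6 mM DTT, 0.0125% Triton X-100, 0.64 mM each dATP/dCTP/dGTP, [methyl-3H]dTTP. Compounds were tested at 4–400 μg/mL (Me2SO up to 4%). Incubation was 37 °C, sampled at 120 min for acid-precipitable counts, mean of three runs. I50 read from %-of-Me2SO-control plot.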

A short description of series [2]: Lipophilicity of the compound by reversed-phase TLC analysis. Type of series: physicochemical. To be noted: RP-TLC on silylated silica plates impregnated with Dow-Corning 704 fluid. In short, it runs like this:
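Silica gel F-254 plates were silanized with 5% (CH3)2SiCl2 in toluene, then impregnated with 5% Dow-Corning 704 fluid in ether. Spots were 1 μL of 3 mg/mL CH2Cl2 solution. Plates were developed in acetone–water 3:1 saturated with the fluid and visualized with 2% aqueous AgNO3. Rm = log(1/Rf − 1), averaged over five determinations.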

Series [3] in a line: Lipophilicity of the compound by reversed-phase HPLC analysis. To be noted: ODS stationary phase, MeOH-H2O (2:1) mobile phase.

`CN1C(=O)C23SSC1(c1ccccc1)C(=O)N2c1ccccc1C3(C)C` (stereo unspecified): the log(I50×10^5) in series [1] was found to be 0.978. The compound also had a Rm in series [2] of 0.3007. The “log k'” value in series [3] is -0.0527.

With `CC12SSC3(C(=O)N1Cc1ccccc1)N(C2=O)c1ccccc1C3(C)C` (stereo unspecified), the log(I50×10^5) in series [1] is 0.574. In series [2], this compound came in with a Rm of 0.3514. Besides, the “log k'” value in series [3] stood at 0.0994.

`CN1CC(=O)N2c3ccccc3C(C)(C)C2(S)C1=O` (stereo unspecified) yielded a log(I50×10^5) in series [1] of 2.07. This compound also displayed a Rm in series [2] of 0.0132. Besides, the “log k'” value in series [3] is reported as -1.067.

On to `CC(C)N1C(=O)C23SSC1(C)C(=O)N2c1ccccc1C3(C)C` (stereo unspecified), for which, in series [1], the log(I50×10^5) was found to be 1.93. The Rm in series [2] is reported as 0.2769. In addition, the “log k'” value in series [3] is reported as -0.1291.

`CC12SSC3(C(=O)N1c1ccccc1)N(C2=O)c1ccccc1C3(C)C` (stereo unspecified) had a log(I50×10^5) in series [1] of 1.69. For the same compound, the Rm in series [2] worked out at 0.2892. Also, the “log k'” value in series [3] is -0.1127.

For the compound `CCCN1C(=O)C23SSC1(C)C(=O)N2c1ccccc1C3(C)C` (stereo unspecified), in series [1], the log(I50×10^5) is 1.06. In addition, in series [2], the Rm is listed as 0.2717. Besides, the “log k'” value in series [3] is -0.0817.

The compound `CCN1C(=O)C23SSC1(C)C(=O)N2c1ccccc1C3(C)C` (stereo unspecified) yielded a log(I50×10^5) in series [1] of 1.89. The Rm in series [2] is 0.1636. In series [3], the “log k'” value is -0.34.
